The record followed here is ChEMBL document CHEMBL3272003, “(-)-3-Isothujone, a small nonnitrogenous molecule with antinociceptive activity in mice” (J Med Chem, 1976).

The term ED50 denotes the dose at which the effect has come halfway, by size or by number of responders. High values mean a need for a large dose, low ones an effect at a small dose. As usually defined, the LD50 is the dose at which mortality reaches 50%. A lower LD50 goes with greater toxicity.

In series [1] the test system is Mus musculus. Kind of series: Antinociceptive activity in sc dosed male white mouse by hot plate test. Format: functional. On the technique in general: In hot-plate and tail-flick tests a longer latency is read as antinociception.
Series [2] can be described thus: Toxicity in sc dosed male white mouse. Format: organism-based. As to conditions: in vivo. The essentials: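 LD50 determined in the same male white mouse strain, with the same vehicle and subcutaneous route as the antinociceptive tests. Room temperature was 23 °C. 95% confidence limits were obtained by probit analysis.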
In series [3] the test system is Mus musculus. The series is described as follows: Antinociceptive activity in sc dosed male white mouse by Nilsen test. Format: functional.
Series [4] deals with Mus musculus. The series is described as follows: Antinociceptive activity in male white mouse at 100 mg/kg, sc by hot plate test. The format is functional, organism-based. Also on record: dose 100 mg/kg. The method in brief:
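Hot-plate antinociception test in male white mice, run by the standard method, with the compound given subcutaneously. Room temperature was held at 23 °C during testing.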

Series [5] deals with Mus musculus. The series is described as follows: Antinociceptive activity in male white mouse at 100 mg/kg, sc by Nilsen test. Also on record: dose 100 mg/kg. The format is functional, organism-based.
The subject of series [6] is Mus musculus. Kind of series: Toxicity in male white mouse assessed as induction of convulsions at 100 mg/kg, sc. Format: organism-based. Also on record: dose 100 mg/kg, route subcutaneous. As to conditions: in vivo.
Series [7] has as its system Mus musculus. The series is described as follows: Antinociceptive activity in male white mouse at 20 mg/kg, sc by Nilsen test. The format is functional, organism-based. Also on record: dose 20 mg/kg.
Series [8] concerns Mus musculus. The series is described as follows: Toxicity in male white mouse assessed as induction of convulsions at 50 mg/kg, sc. Format: organism-based. Also on record: dose 50 mg/kg, route subcutaneous. As to conditions: in vivo.
Series [9] has as its system Mus musculus. The series is described as follows: Toxicity in male white mouse assessed as induction of convulsions<40 mg/kg, sc. The format is organism-based. To be noted: in vivo.

Activity calls are given as the source filed them. No cut-off for these calls is given here.

`CCC(=O)C(CC(C)N(C)C)(c1ccccc1)c1ccccc1` (racemic) [METHADONE]: the ED50 with Mus musculus [1] stood at 0.8 mg/kg. For the same compound, the LD50 in series [2] worked out at 44 mg/kg.

`CC1C(=O)C[C@]2(C(C)C)C[C@H]12` (mixture of isomers) displayed an ED50 in the series on Mus musculus [1] of 16.7 mg/kg. The same compound registered an LD50 in [2] of 134 mg/kg.

Take `COc1ccc2c3c1O[C@H]1[C@@H](O)C=C[C@H]4[C@@H](C2)N(C)CC[C@@]341.Cl`: the figures for the ED50 in the series on Mus musculus [1] and in the series on Mus musculus [3] were 7.5 mg/kg and 4.5 mg/kg, respectively. In series [2], this compound had a median lethal dose (LD50) of 270 mg/kg.

On to `CCCCCc1cc(O)c2c(c1)OC(C)(C)[C@@H]1CCC(C)=C[C@@H]21` [DRONABINOL], for which, in the series on Mus musculus [1], the 50% effect level (ED50) was put at a dose of 9.6 mg/kg.

Turning to `CCCCCc1cc(O)c2c(c1)OC(C)(C)C1CC=C(CO)CC21` (centres undefined), the ED50 in the series with Mus musculus [1] worked out at 1.9 mg/kg; with Mus musculus [3], 5.4 mg/kg.

Consider `CC(C)[C@]12CC(=O)[C@@H](C)[C@H]1C2`, for which the outcome in the series with Mus musculus [4] and in the series on Mus musculus [5] was Active. Besides, the median lethal dose (LD50) in series [2] is 442 mg/kg. In the series on Mus musculus [6], the Activity result was “Toxic”.

As to `CC(C)[C@]12C[C@@H](O)[C@H](C)[C@H]1C2`, in the series on Mus musculus [1], it took a dose of 33.3 mg/kg to reach the 50% effect level (ED50).

In the case of `CCCCCc1cc(O)c2c(c1)OC(C)(C)[C@@H]1CC=C(C)CC21` (some centres undefined), the median effective dose (ED50) in the series on Mus musculus [1] was 8.8 mg/kg. For the same compound, the outcome in the series on Mus musculus [7] was inactive.

Regarding `CN1CC[C@]23c4c5ccc(O)c4O[C@H]2[C@@H](O)C=C[C@H]3[C@H]1C5.CN1CC[C@]23c4c5ccc(O)c4O[C@H]2[C@@H](O)C=C[C@H]3[C@H]1C5.O=S(=O)(O)O`, the 50% effective dose (ED50) with Mus musculus [1] worked out at 1.2 mg/kg; with Mus musculus [3], 0.8 mg/kg.

With `CC(C)[C@]12CC(=O)[C@H](C)[C@H]1C2`, the ED50 came to 6.5 mg/kg in the series with Mus musculus [1] and 14.1 mg/kg in the series with Mus musculus [3]. This compound returned a median lethal dose (LD50) in [2] of 87.5 mg/kg. Moreover, the Activity entry in the series on Mus musculus [8] was “Toxic”; in the series on Mus musculus [9], “Non-toxic”.
